PvdQ inh: P. aeruginosa PvdQ acylase inhibition. AID 488965. inhibition, % at 10 µM. 0.063% of 340,000 active. purified PvdQ acylase, fluorescence plate reader; in the data active = inhibition above about 30%, passing the limit was not always enough; inconclusive = no clear call, values can overlap the other calls;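 note: 0% = vehicle neutral wells and 100% = reference inhibitor wells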
CaV13 FRET inh: Disruptors of the CACNA1D IQ motif to Ca2+-dependent inactivation inhibitor domain association, primary screening, Förster resonance energy transfer in intact living …; inhibition, % at 12.3 µM; HEK cells, CFP/YFP FRET ICDI-IQ, plate reader, 10 min; percent FRET-ratio fall versus neutral wells; 0.098% of 340,000 active;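 active = mean replicate inhibition of at least 30% and at least 1% of replicates passing that level; inconclusive = only one of the two criteria is met; inactive = neither criterion is met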;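 note: 0% = median of the neutral control wells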
Glyco luc inh: N-linked glycosylation inhibition; reporter increase, % at 12.5 µM; 0.23% of 360,000 active; D54 ERlucT glycosylation luciferase reporter, 24 h; percent of 100 nM tunicamycin response;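 active = mean luciferase reporter signal, scaled so untreated is 0 and the glycosylation-blocking control 100, at or above a set limit in every replicate; inconclusive = mean reaches the limit but not every replicate does; inactive = mean below the limit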;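 note: luciferase carries N-glycosylation sites so blocking glycosylation raises the light; 0% = median of neutral control wells and 100% = median of 100 nM tunicamycin wells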
T cruzi repl: blocks replication of Trypanosoma cruzi; T. cruzi beta-gal in NIH3T3, luminescence, 90 h; inhibition, % (no concentration beside the values); 1.4% of 300,000 active;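 active = mean inhibition across valid replicates above about 55%, limit read from the data; inconclusive = mean below that limit but half or more replicates reach it; inactive = mean below it, under half of replicates reach it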;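 note: signal also drops with host cell toxicity which is not excluded here; 0% = plate median of DMSO wells and 100% = zero luminescence signal; higher percent means less beta-gal luminescence so fewer parasites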
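Read-out: Parasite load inhibition, % | Test system: Mouse NIH/3T3 fibroblasts infected with β-gal-expressing T. cruzi Tulahuen C4 | Amount: 5,000 cells/well | Medium: DMEM, 2% fetal bovine serum | Signal: GalScreen β-gal luminescence, detergent lysis, 60 min | Timing: 3 h attach, ≥90 h co-culture | Also added: Tulahuen C4 trypomastigotes, 5000/well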
HSF1 activator: increases HSF-1 driven luciferase reporter signal | 1.7% of 300,000 active | NIH3T3-HGL HSF-1 luciferase reporter, MG132, 8 h; 100% = twice DMSO control signal | activation, % at 9 µM;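 active = mean replicate activation of at least 50% with a set share of replicates each reaching 50%; inconclusive = only one of those two conditions met; inactive = mean below 50% and too few replicates reaching it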;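 note: 0% = median of the neutral control wells and 100% = twice that signal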
PfHsp90 set2: reduces growth (ATP signal) of yeast expressing P. falciparum Hsp90 | AID 504621 | 0.32% of 310,000 active | inhibition, % at 9.4 µM | S. cerevisiae expressing PfHsp90, BacTiter-Glo ATP, 48 h; yeast lacking PDR1 and PDR3 efflux regulators;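 active = every replicate shows inhibition above about 80%, whatever the replicate mean, limit read from the data; inconclusive = mean inhibition reaches the set limit but some replicate falls short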;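 note: 0% = DMSO neutral controls and 100% = 20 µM radicicol positive controls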
An asterisk follows results filed as active; ? = inconclusive; · = no result shown. Shown are actives, neighbours in structure and some others; about 3% of the full set was active somewhere.

SMILES	PvdQ inh	CaV13 FRET inh	Glyco luc inh	T cruzi repl	HSF1 activator	PfHsp90 set2
O=c1c2c(nc3n1CCCCC3)sc1c(O)c(Br)ccc12	6	-7	-10	13	-46	·
COc1ccc(C2C(C#N)=C(N)Nc3nc4ccccc4n32)cc1 (stereo not given)	11	-14	2	2	53*	3
CCc1cc2c(=O)[nH]c(-c3ccccn3)nc2s1	2	-4	-15	60*	215*	-3
Oc1ccc(N=Nc2c(O)ccc3ccccc23)cc1	11	-9	1	4	17	127*
CON(C)C(=O)C(C)(C)CC#CCN(CC#Cc1ccccc1)S(=O)(=O)c1ccc(C)cc1	·	-5	·	·	·	·
COC(=O)[C@]12C[C@H](CC(=O)NCCCN3CCCC3=O)C(=O)N(Cc3ccccc3)C1=C[C@H](C(C)(C)C)O[C@@H]2C	·	-9	·	·	·	·
CCCS(=O)(=O)NC(=O)C1(C)CCN(C(=O)c2ccc(OC)c(F)c2)C1 (stereo not given)	·	·	1	·	·	·
COc1ccc(SCC(O)Cn2c3ccccc3c3ccccc32)c(OC)c1 (stereo not given)	·	-6	·	·	·	·
O=C(N/N=C/c1ccc([N+](=O)[O-])o1)c1sc2ccccc2c1Cl	-22	-7	11	48	-10	104*
O=c1[nH]c(Sc2ccc([N+](=O)[O-])cc2[N+](=O)[O-])nc2ccccc12	-2	-3	10	61*	35	37
COc1ccc(C2c3ccc(O)cc3Oc3ncn4nc(-c5ccccn5)nc4c32)cc1OC (stereo not given)	-10	-4	2	3	-4	16
N#Cc1ccc(CSc2nnc(-c3ccncc3)n2CCc2ccccc2)cc1	-4	·	0	65*	25	·
O=S1(=O)CCSC[C@@H](CN2CCOCC2)N1	·	-5	·	·	·	·
O=C(O)CC(C(=O)O)C(=Cc1ccccc1)c1ccccc1 (stereo not given)	·	-10	1	·	·	·
Cc1csc(NC(=O)Cc2coc3cc(C)c(C(C)C)cc23)n1	-7	-5	-9	8	28	-47
O=C(/C=C/c1cccs1)Nc1ccc([N+](=O)[O-])cc1	1	-2	3	-11	26	-9
COc1cc(C=O)ccc1OCc1cccc(Br)c1	-15	-5	-1	-9	63*	-12
CC(C)N1CCN(Cc2ccc3c(c2)Cc2ccccc2-3)CC1CCO (stereo not given)	1	4	-4	58*	24	·
C[C@H](O)[C@@H]1CN2CCc3c([nH]c4ccccc34)[C@@H]2C[C@@H]1N(C)C(=O)OCc1ccccc1	·	-16	1	·	·	·
CCCOc1ccc(OCCSc2ncccn2)cc1	-7	-4	-8	14	72*	-9
CCOC(=O)CN1C(=O)[C@]2(OCCC=C[C@H]2C)c2cc(OC)ccc21	·	-4	·	·	·	·
Cc1c(Cl)ccc2c1NC(=O)C21NC(CCC(N)=O)[C@H]2C(=O)N(c3ccc(Cl)cc3)C(=O)[C@H]21 (stereo not given in full)	12	·	0	-11	56*	0
Cc1ccc(S(=O)(=O)N2C[C@]3(O)C[C@@H]4C(=O)N(c5ccccc5)C(=O)[C@@H]4C[C@]3(OC(=O)NCC3CCCCC3)C2)cc1	·	-3	-1	·	·	·
Nc1c(N(CCC2=CCCCC2)C(=O)c2ccc([N+](=O)[O-])o2)c(=O)[nH]c(=O)n1Cc1ccccc1	0	-4	-5	66*	10	-19
COc1ccc(C2c3ccc4ccccc4c3Oc3ncn(CCN(C)C)c(=N)c32)cc1 (stereo not given)	-18	-15	12	59*	5	-8
SMILES	PvdQ inh	CaV13 FRET inh	Glyco luc inh	T cruzi repl	HSF1 activator	PfHsp90 set2
CCN(CC(=O)Nc1ccc(NC(C)=O)cc1)Cc1c(O)ccc2cc(Br)ccc12	-3	-19	1	18	127*	4
Cc1cc(-c2cc(-c3ccc(Cl)cc3)nc(N)c2C#N)co1	-20	·	-2	·	-21	122*
N#CC(C(O)c1ccccc1)N1CCOCC1 (stereo not given)	·	-6	1	·	·	·
COc1ccc(CN2CCN(Cc3cc4ccccc4o3)CC2CCO)cc1C (stereo not given)	-10	-2	2	55*	-6	2
Cn1c(-c2ccc([N+](=O)[O-])cc2)nc2ccccc21	-4	-5	0	19	18	8
COC(=O)c1ccc(CSc2nnnn2-c2ccc(C)cc2C)o1	-1	-8	-1	4	71*	-16
CN(C)NC1=CC(=[N+]2CCCC2)CC(C)(C)C1	9	9	1	3	-19	·
Clc1cc(Br)ccc1OCCOCCOc1cccc2cccnc12	-4	·	1	-7	18	7
Cc1ccc2nc(CN(C)C(=O)[C@H]3O[C@@H](n4cnc(C(N)=O)n4)[C@H](O)[C@@H]3O)[nH]c2c1	·	-5	·	·	·	·
CCc1ccc2oc(-c3ccc(OC)cc3)cc(=Nc3cccc(C(=O)O)c3)c2c1	-1	-7	-21	10	1	17
O=C(CN1C2=NCCCN2c2ccccc21)c1ccc([N+](=O)[O-])cc1	-15	6	24	59*	7	11
Cc1ccc(C(=O)NC(=S)N(C)C2CCCCC2)cc1Br	-8	·	17	60*	-10	·
CNC[C@@H]1OCc2ccccc2-c2c(n(C)c3ccccc23)C(=O)N([C@H](C)CO)C[C@@H]1C	·	-4	1	·	·	·
O=Cc1ccc(O)c2ncccc12	8	·	4	57*	-55	124*
COc1ccc(CN(C)Cc2c(O)ccc3cc(Br)ccc23)cc1OC	15	-7	-2	3	114*	11
Brc1ccc(CN2CCN(Cc3c[nH]c4ccccc34)CC2)cc1	17	-16	-5	42	7	7
CC(C)n1cc2c(N)ncnc2n1	-6	-6	0	·	·	-15
Cc1cccc(NC(=O)CNC(=O)[C@H](CCc2ccccc2)NC(=O)[C@H]2O[C@@H](n3cnc4c(N)ncnc43)[C@H](O)[C@@H]2O)c1C	·	-3	·	·	·	·
CCc1ccc(OCC(=O)N2c3ccccc3CCc3ccccc32)cc1	-4	-4	-5	16	-13	3
COc1ccc(-c2cc(C#N)nc(N3CCN(C)CC3)n2)cc1	-4	-19	10	66*	33	15
COc1ccc(S(=O)(=O)NC2CC3CCC2C3)cc1Cl (stereo not given)	-12	-8	0	7	-4	141*
